Measurements as given in ChEMBL document CHEMBL4257504, “Tricyclic xanthine derivatives containing a basic substituent: adenosine receptor affinity and drug-related properties” (Medchemcomm, 2018).
Converted amounts (≈) assume the structure as drawn. One block for each compound: values may come before it.

Columns and labels:
[1] = Metabolic stability in rat liver microsomes at 50 uM preincubated for 5 mins followed by addition of NADPH regenerating system and measured after 120 mins by UPLC/MS analysis; assay type: ADME, microsome; details: 2 h
Procedure, shortened: (§1)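 Incubations use pooled human (adult male and female) or rat liver microsomes at 1 mg/ml in 0.1 M Tris-HCl pH 7.4 with compound at 50 μM. After 5 min preincubation at 37 °C, an NADPH regenerating system is added to start the reaction. Cold methanol stops it at 120 min; samples are centrifuged and the supernatant analysed by UPLC/MS.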

HEK293 = experiment: Cytotoxicity against HEK293 cells assessed as decrease in cell viability after 48 hrs by formazan dye-based EZ4U assay; details: Homo sapiens, HEK293, 48 h
Procedure, shortened: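 HEK-293 cells are seeded at 1 × 10^4 per well and grown 24 h to 60% confluence. Compounds (25 mM DMSO stocks) are diluted into medium at final 0.1–250 μM, with DMSO ≤1%, and left 48 h.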

Adenosine receptor A1 = target: T1, Adenosine receptor A1 (Rattus norvegicus, UniProt P25099); experiment: Displacement of [3H]CCPA from adenosine A1 receptor in rat brain cortical membranes; assay type: cell membranes
T1 sequence (P25099 whole entry): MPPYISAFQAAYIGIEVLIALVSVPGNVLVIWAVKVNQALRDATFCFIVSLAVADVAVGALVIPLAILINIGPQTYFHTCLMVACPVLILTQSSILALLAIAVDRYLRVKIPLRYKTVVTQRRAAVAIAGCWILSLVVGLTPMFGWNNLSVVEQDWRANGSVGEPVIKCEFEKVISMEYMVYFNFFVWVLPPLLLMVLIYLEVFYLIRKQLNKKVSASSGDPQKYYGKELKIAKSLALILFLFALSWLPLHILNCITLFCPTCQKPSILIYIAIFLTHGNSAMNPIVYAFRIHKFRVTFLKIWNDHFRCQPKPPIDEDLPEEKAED
Procedure, shortened: (§2)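 Membrane radioligand binding: A1 in rat brain cortical membranes and A2A in rat brain striatal membranes, with human A1 and A2A in recombinant CHO cell membranes. Radioligands are [3H]CCPA for A1 and [3H]MSX-2 for A2A. Full concentration-inhibition curves use six to ten concentrations spanning three orders of magnitude, with at least three independent experiments.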

Cytochrome P450 3A4 = Cytochrome P450 3A4 (Homo sapiens, UniProt P08684); experiment: Inhibition of recombinant human CYP3A4 by bioluminescence method; assay type: ADME
Chain of Cytochrome P450 3A4 (P08684 whole entry): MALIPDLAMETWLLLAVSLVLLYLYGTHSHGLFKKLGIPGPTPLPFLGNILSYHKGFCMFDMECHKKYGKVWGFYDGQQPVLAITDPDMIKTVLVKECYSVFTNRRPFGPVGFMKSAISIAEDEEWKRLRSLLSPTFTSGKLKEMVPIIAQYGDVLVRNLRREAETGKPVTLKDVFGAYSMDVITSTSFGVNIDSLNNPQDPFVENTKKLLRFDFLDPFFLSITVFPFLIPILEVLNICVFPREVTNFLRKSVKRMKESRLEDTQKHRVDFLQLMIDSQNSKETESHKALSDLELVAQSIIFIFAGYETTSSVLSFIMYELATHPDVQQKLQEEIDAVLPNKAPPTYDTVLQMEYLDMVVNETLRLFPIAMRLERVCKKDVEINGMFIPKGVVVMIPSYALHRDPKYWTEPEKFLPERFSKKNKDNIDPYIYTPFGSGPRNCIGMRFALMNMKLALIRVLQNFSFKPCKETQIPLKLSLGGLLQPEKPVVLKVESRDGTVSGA

[2] = Metabolic stability in human liver microsomes at 50 uM preincubated for 5 mins followed by addition of NADPH regenerating system and measured after 120 mins by UPLC/MS analysis; assay type: ADME, microsome; details: 2 h; procedure, shortened: as §1
Adenosine receptor A2b [3] = target: T2, Adenosine receptor A2b (Homo sapiens, UniProt P29275); experiment: Displacement of [3H]PSB-603 from human adenosine A2B receptor expressed in CHO cell membranes
T2 sequence (P29275 whole entry): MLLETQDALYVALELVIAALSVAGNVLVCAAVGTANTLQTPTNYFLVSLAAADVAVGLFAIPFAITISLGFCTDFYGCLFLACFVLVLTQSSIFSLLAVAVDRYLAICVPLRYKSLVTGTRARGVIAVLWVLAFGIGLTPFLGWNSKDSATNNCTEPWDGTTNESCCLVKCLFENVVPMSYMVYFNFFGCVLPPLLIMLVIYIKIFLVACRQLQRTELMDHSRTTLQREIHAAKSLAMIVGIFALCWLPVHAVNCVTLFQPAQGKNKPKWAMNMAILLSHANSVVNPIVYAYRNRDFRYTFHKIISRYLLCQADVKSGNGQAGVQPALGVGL

Adenosine receptor A3 [4] = target: T3, Adenosine receptor A3 (Homo sapiens, UniProt P0DMS8); experiment: Displacement of [3H]PSB-11 from human adenosine A3 receptor expressed in CHO cell membranes
T3 sequence (P0DMS8 whole entry): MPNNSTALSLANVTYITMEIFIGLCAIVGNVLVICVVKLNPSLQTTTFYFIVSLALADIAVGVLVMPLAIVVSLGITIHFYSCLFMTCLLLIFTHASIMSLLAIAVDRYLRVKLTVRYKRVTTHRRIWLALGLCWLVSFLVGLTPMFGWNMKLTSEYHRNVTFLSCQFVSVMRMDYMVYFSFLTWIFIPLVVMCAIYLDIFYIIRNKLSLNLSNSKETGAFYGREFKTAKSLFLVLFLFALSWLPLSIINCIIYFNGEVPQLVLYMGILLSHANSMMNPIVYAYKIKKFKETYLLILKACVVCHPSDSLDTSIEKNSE
Procedure, shortened: (§3)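 Membranes from CHO cells recombinantly expressing human A2B or A3 receptor. Radioligands are [3H]PSB-603 for A2B and [3H]PSB-11 for A3. Competition curves use six to ten test-compound concentrations spanning three orders of magnitude, with at least three independent experiments.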

Adenosine receptor A2a = Adenosine receptor A2a (Rattus norvegicus, UniProt P30543); experiment: Displacement of [3H]MSX-2 from adenosine A2A receptor in rat brain striatal membranes; assay type: cell membranes, Striatum, Membrane; procedure, shortened: as §2
Chain of Adenosine receptor A2a (P30543 whole entry): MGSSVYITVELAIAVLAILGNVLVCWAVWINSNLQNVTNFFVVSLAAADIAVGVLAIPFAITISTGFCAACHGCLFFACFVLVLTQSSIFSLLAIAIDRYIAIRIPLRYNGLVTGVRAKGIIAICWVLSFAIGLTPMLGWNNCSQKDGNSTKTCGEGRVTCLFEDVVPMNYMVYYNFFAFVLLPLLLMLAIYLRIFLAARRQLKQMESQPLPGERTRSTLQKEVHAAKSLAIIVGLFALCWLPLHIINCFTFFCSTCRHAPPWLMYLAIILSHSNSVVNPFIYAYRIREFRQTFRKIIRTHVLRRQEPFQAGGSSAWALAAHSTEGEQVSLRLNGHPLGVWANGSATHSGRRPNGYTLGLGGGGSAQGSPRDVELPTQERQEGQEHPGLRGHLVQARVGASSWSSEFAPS

Adenosine receptor A2b [5] = target: T2, Adenosine receptor A2b; experiment: […] from human adenosine A2B receptor expressed in CHO cell membranes; details: in the assay text read “[3H]PSB-603” for “[3H]PSB-602”; procedure, shortened: as §3
[6] = Solubility of compound in water after over night incubation by UV spectroscopic method; assay type: physicochemical
Procedure, shortened: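 Compound (10 mg, basic form) is suspended in 2 mL water, boiled 5 min, left overnight at 20 °C and filtered. The filtrate is diluted 10–80-fold in MeOH and read by UV in 90% MeOH/H2O. Concentration comes from seven-point standard curves (10^-3 to 10^-1 mg/mL) by linear regression, multiplied by the dilution factor.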

Adenosine receptor A3 [7] = target: T3, Adenosine receptor A3; experiment: Binding affinity to human adenosine A3 receptor by radioligand displacement assay
Procedure, shortened: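 Membranes from CHO cells recombinantly expressing human A2B or A3 receptor. Competition curves use six to ten test-compound concentrations spanning three orders of magnitude, with at least three independent experiments.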

[8] = (§4) Drug level in rat liver microsomes treated with 2-(4-(2-(1,3-Dibutyl-2,4-dioxo-1,2,3,4,7,8-hexahydropyrimido[2,1-f]purin-9(6H)-yl)ethyl)phenoxy)-N-(3-(diethylamino)propyl)-acetamide at 50 uM preincubated for 5 mins followed by addition of NADPH regenerating system and measured after 120 mins by UPLC/MS analysis; assay type: ADME, microsome; details: 2 h; procedure, shortened: as §1
[9] = as §4, with “in human” for “in rat”; assay type: ADME, microsome; details: 2 h; procedure, shortened: as §1

Stability [1]: Stable
Ki (Adenosine receptor A1): 36.6 nM
inhibition (INH) (Cytochrome P450 3A4; human, recombinant enzyme): Not Active
Stability [2]: Stable
Ki (Adenosine receptor A2b [3]): 66.3 nM
Ki (Adenosine receptor A3 [4]): 204 nM
Ki (Adenosine receptor A2a): 455 nM
Compound: CCCCn1c(=O)c2c(nc3n2CCCN3CCc2ccc(OCC(=O)NCCN3CCCC3)cc2)n(CCCC)c1=O
IC50 (HEK293): 23.4 µM

Ki (Adenosine receptor A1): 24.8 nM
IC50 (Cytochrome P450 3A4): 230 nM
Ki (Adenosine receptor A2b [5]): 126 nM
Ki (Adenosine receptor A3 [4]): 248 nM
solubility [6]: 632 µM (≈ 385 µg/mL)
Ki (Adenosine receptor A2a): 318 nM
Compound: CCCCn1c(=O)c2c(nc3n2CCCN3CCc2ccc(OCC(=O)NCCCN(CC)CC)cc2)n(CCCC)c1=O
IC50 (HEK293): 27.3 µM

Ki (Adenosine receptor A3 [7]): 4.39 µM
Compound: CCCn1c(=O)c2[nH]c(C34CC5CC(CC3C5)C4)nc2n(CCC)c1=O [ROLOFYLLINE]

Drug metabolism [8]: Metabolite_Detected
Drug metabolism [9]: Metabolite_Detected
Compound: CCCCn1c(=O)n(CCC(C)O)c(=O)c2c1nc1n2CCCN1CCc1ccc(OCC(=O)NCCCN(CC)CC)cc1 (stereo not drawn)
